Bioassay records: PubChem, Sanford-Burnham Center for Chemical Genomics
Only some compounds are listed: those with a hit (about 1.6% of all), similar ones and a draw of the others.
FLuc stim CS – firefly luciferase counter-screen for stimulation assays; ATPlite luciferase biochemical, luminescence, 10 min; 0 = ATP-free wells, 1 = DMSO control; activation factor at 10 µM; 200,000 tested, under 10 active;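 active = luciferase activation factor, scaled between plate controls, of at least 2 with compound at 10 µM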
Target sequence (P08659 whole entry, looked up): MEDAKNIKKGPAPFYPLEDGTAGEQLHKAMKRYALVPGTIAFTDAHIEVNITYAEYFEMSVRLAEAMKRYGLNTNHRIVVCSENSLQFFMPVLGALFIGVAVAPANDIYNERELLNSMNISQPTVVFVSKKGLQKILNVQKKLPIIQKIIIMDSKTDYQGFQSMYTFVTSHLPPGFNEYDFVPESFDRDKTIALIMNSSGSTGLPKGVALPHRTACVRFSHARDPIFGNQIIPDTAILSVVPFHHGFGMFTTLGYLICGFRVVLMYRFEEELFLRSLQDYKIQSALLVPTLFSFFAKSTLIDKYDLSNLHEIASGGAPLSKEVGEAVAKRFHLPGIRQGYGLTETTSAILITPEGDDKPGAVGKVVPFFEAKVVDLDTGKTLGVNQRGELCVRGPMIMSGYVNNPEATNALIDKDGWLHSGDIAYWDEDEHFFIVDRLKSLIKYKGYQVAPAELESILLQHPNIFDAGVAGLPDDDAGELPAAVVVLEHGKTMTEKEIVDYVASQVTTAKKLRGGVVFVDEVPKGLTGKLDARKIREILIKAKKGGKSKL
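assay system = Luciferase/luciferin detection reagent, cell-free biochemical luciferase assay | also added = ATP substrate | times = 10 min post-reagent at room temperature | measured by = luminescence from luciferase reaction | measure = luciferase activation, seen as luminescence increase over controls | benchmarks = low control with PBS replacing ATP, high control enzyme plus ATP without compound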
PPC-1+TRAIL kill – PPC-1 cancer cell killing with TRAIL present; PPC-1 cells + TRAIL, ATPLite viability luminescence; cell killing (% activity), % at 4 µM or 5 µM; 0.41% of 220,000 active; AID 1443;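 active = cell killing above 50% in the first pass at 4 µM, then a duplicate retest at 5 µM averaging 50% or more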;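 note: plate controls were cells with TRAIL plus DMSO for no effect and medium-only wells lacking cells for full effect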
FLuc inhib CS – counter-screen for luciferase assay inhibitors: firefly luciferase inhibition | P08659 | ATPLite firefly luciferase biochemical luminescence, 10 min | inhibition, % at 10 µM | 1.5% of 200,000 active | AID 1006;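 active = inhibition above about 50% when tested at 10 µM, limit read from the data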
TRAIL sens C8 – caspase-8 TRAIL sensitization | 1% of 360,000 active | AID 624354 | inhibition (viability loss, TRAIL sensitization), % at 10 µM | NB7+C8 cells + TRAIL, ATPlite viability luminescence;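 active = compounds causing at least 50% loss of cell viability in the single-dose screen, relative to plate controls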
An asterisk follows results filed as active; / = no result given.

SMILES	FLuc stim CS	PPC-1+TRAIL kill	FLuc inhib CS	TRAIL sens C8
O=C(Nc1ccccc1SC(=O)c1ccccc1)c1ccccc1	/	/	/	-4.2
C#CCSc1nnc(-c2c[nH]c3ccccc23)n1C	1	13.7	-3.2	-3.6
CCOC(=O)c1c2c(n(C)c1C)C(=O)C(=O)c1ccc(Br)cc1-2	/	/	/	96.6*
O=C(Nc1ccc2c(c1)OCCO2)c1cccc(Cl)c1	/	/	/	37.7
COc1ccc(-c2nc(NC(=O)c3ccco3)sc2C)cc1	/	/	/	22.4
O=C(O)c1ccc(-c2noc(-c3ccccc3F)n2)cc1	/	/	/	-3.4
NC(=O)c1c(NC(=O)c2cccc(N3C(=O)CCC3=O)c2)sc2c1CCCCC2	/	/	/	83.3*
C/C=C/c1cnc2c(c1)C(=O)N([C@H](C)CO)C[C@H](C)[C@@H](CN(C)C(=O)CN1CCOCC1)O2	/	/	/	-9.8
CNC(=S)N/N=C/c1cccc(OCc2ccccc2F)c1	0.5	45.2	51.5*	7.4
O=C(N/N=C/c1ccccc1[N+](=O)[O-])c1ccc(COc2ccccc2-c2ccccc2)cc1	1	11.5	1.0	-7.4
COc1ccc(-c2nc(-c3ccc(NC(=O)c4ccncc4)cc3)no2)cc1OC	1.1	7.2	-7.5	65.9*
COCCNc1c(-c2cc3ccc(C)c(C)c3[nH]c2=O)nc2ccccn12	0.3	13.9	69.7*	61.1*
CN1C2=C(C(=O)CC(C)(C)C2)C(c2cccs2)C2=C1CC(C)(C)CC2=O	/	/	/	11.3
COc1ccc(C2C(C(=O)N3CCCCC3)c3ccccc3C(=O)N2C)cc1 (centres undefined)	1	1.3	-4.3	43.2
Cc1nc(CSc2nnc(C)s2)cs1	1.1	87.3*	-8.7	2.7
CCOC(=O)c1cc2c(=Cc3ccc(N(C)C)cc3)c3ccccc3n2[n+]1C	/	/	/	53.3*
COc1ccc2c(c1OC)C(=O)N1C2SC[C@H]1C(=O)NC1CC1 (some centres undefined)	/	/	/	-13.8
CC1=NNC(=O)/C1=C\c1cn(-c2ccccc2)nc1-c1ccccc1	1	42.3	-4.2	63.0*
COc1ccc(CNCc2c(O)c(Cl)cc3c(C)c(C)c(=O)oc23)c(OC)c1	/	/	/	-6.4
CCOC(=O)c1ccc2nc(NC(=O)c3ccco3)sc2c1	0.5	12.5	51.0*	27.1
CC1Oc2cc3oc4c(O)c(O)ccc4c(=O)c3c(O)c2C1(C)C (centres undefined)	/	/	/	52.7*
O=C(C[n+]1cccc(/C=N/O)c1)N1CCCc2ccccc21	1.1	26.6	-6.2	-0.3
O=c1c2ccccc2ncn1C1CCCCC1	1	4.9	-3.0	4.2
CC1(c2ccccc2)CC(C)(C)N2C(=O)Cc3cccc1c32 (centres undefined)	1.1	-4.5	-7.4	-13.5
CCOc1cc(S(=O)(=O)NCc2ccccc2)ccc1Br	1	5.4	-4.6	-5.6
SMILES	FLuc stim CS	PPC-1+TRAIL kill	FLuc inhib CS	TRAIL sens C8
CN(C)c1ccc(/C=C(\C#N)c2ccccc2)cc1	/	24.1	/	47.5
Cc1cc(C(=O)Nc2nc3ccc(Cl)cc3s2)nn1C	/	10.6	/	24.3
COc1ccc(NC(=O)c2ccc3c(c2)OCCO3)cc1OC	/	/	/	52.2*
O=C(COc1ccc(/C=N/NC(=O)c2cc3ccccc3o2)cc1Cl)Nc1ccccc1	1	24.7	0.6	92.6*
Cc1nnc(SCc2ccc(F)cc2)s1	1	10.4	0.6	11.2
O=C1NC(=S)NC1=Cc1ccc(O)cc1	/	/	/	-14.4
Cc1cccc(-c2noc(-c3csc([C@@H]4C[C@H](O)[C@@H](CO)O4)n3)n2)c1	/	/	/	51.1*
Nc1ccc2nc(C3CCCCC3)[nH]c2c1	1	7.6	3.8	8.7
CCOC(=O)c1c(S(=O)(=O)N(C)C2CCCCC2)c(C)n(C)c1C	/	/	/	-2.4
CCOc1ccc(NC(=O)c2ccco2)cc1	0.2	48.1	76.0*	55.3*
CCOc1ccc2nc(NC(=O)c3ccoc3C)sc2c1	0.4	30.1	58.3*	45.6
O=C(Cc1nc2ccccc2[nH]c1=O)c1ccccc1	0.4	25.7	58.0*	41.5
FC(F)(F)c1cnc(COc2ccc(Cl)cc2Cl)c(Cl)c1	/	-11.4	/	-12.9
COc1cccc2oc3ccc(C#Cc4ccccn4)cc3c(=O)c12	/	/	/	69.2*
O=C(Nc1ccc(-c2cn3ccccc3n2)cc1)c1cccs1	0.3	45.9	73.1*	51.9*
CCN(CC)CCCNC(=O)C1c2ccccc2C(=O)N(CCOC)C1c1ccc(F)cc1 (centres undefined)	1	-6.9	-4.7	-3.4
Cc1ccc(-n2[nH]c(C)c(/C=N/NC(=O)c3ccc(O)cc3O)c2=O)cc1	/	/	/	72.6*
O=C(Nc1ccc2c(c1)Cc1ccccc1-2)c1cc2ccccc2o1	/	/	/	-3.2
O=C(Nc1ccc(F)c(Cl)c1)c1ccc2c(c1)OCO2	/	/	/	7.7
COc1ccccc1/C=N/OC(=O)c1ccc(C)cc1	0.3	6.7	71.2*	-14.9
Brc1ccc2nc(-c3c[nH]c4ccccc34)cn2c1	0.4	11.9	58.2*	37.1
CC1CN(C(=O)c2ccccc2C(=O)c2ncc[nH]2)CC(C)O1 (centres undefined)	1	9.4	4.7	-7.4
C=C(C)c1nc(Oc2ccccc2)nc(Oc2ccccc2)n1	/	/	/	54.8*
CCc1c(C)c(C#N)c2nc3ccccc3n2c1Cl	1	60.1*	-2.5	/
C#CCSc1nnc(-c2sc(-c3ccccc3)nc2C)n1C	1	-3.7	-0.6	80.5*
SMILES	FLuc stim CS	PPC-1+TRAIL kill	FLuc inhib CS	TRAIL sens C8
Cc1ccc(NC(=O)COC(=O)C2CC(=O)N(Cc3ccccc3)C2)cc1S(=O)(=O)N(C)C (centres undefined)	1.1	15.8	-8.5	-7.8
Nc1ccc(C(=O)Nc2nc3ccccc3s2)cc1	0.3	58.6*	73.9*	50.2*
COc1ccc(CC(N)c2csc(NC(=O)Nc3cccc(C(F)(F)F)c3)n2)cc1 (centres undefined)	/	/	/	70.2*
CCCc1c(C(=O)N/N=C/C=C/c2ccccc2)nnn1-c1nonc1N	/	/	/	54.7*
NC(=S)n1[nH]c(-c2ccc([N+](=O)[O-])cc2)c(N=Nc2ccc(Cl)cc2)c1=O	1	26.4	2.7	58.9*
CC(C)c1ccc(-c2nnc(N)s2)cc1	0.2	57.9*	80.3*	57.6*
NC(=O)c1c(NC(=O)c2ccc(F)cc2)sc2c1CCC2	/	/	/	35.2
COc1ccc(-c2nc3nc(C)cc(C)n3n2)cc1	0.4	37.0	58.9*	36.9
COc1ccc(C=Cc2ccc3ccccc3n2)c(OC)c1	/	/	/	70.0*
CCOC(=O)c1c2c3c(cccc3n(C)c1=O)C(=O)c1ccccc1-2	/	/	/	-14.6
Cc1cccc(/C(N)=N/OC(=O)COc2ccccc2Cl)c1	0.9	13.7	5.5	-8.7
O=C(O)c1ccc2c(=O)n3c(nc2c1)/C(=C/c1cccc(Cl)c1Cl)CCCC3	1.1	14.2	-5.2	-17.3
CCCCCCCCCCCCC/C=C/[C@@H](O)[C@@H](N)CO	/	/	/	71.2*
C/C(=N\NC(=O)c1ccc2ccccc2c1)c1cccs1	/	/	/	55.1*
CN1CCN(c2ccc(NC(=O)c3cc4ccccc4o3)cc2)CC1	/	/	/	29.3
CC(C)n1c(-c2ccc(N(C)C)cc2)nc2ccccc21	0.6	13.9	42.1	42.2
Cc1[nH]c2ccccc2c1C(=O)CSC(=S)N1CCCCC1	0.5	39.5	54.9*	35.2
CCCc1ccc(-c2ccc(F)c(N)c2)nc1	0.1	38.3	89.5*	69.2*
